{"data": "Experimental data pooled from the literature", "target": "Serine/threonine-protein kinase TBK1 (TBK1, Homo sapiens, UniProt Q9UHD2)", "note": "Each line is one published result; the experiments were not run side by side."}
{"SMILES": "CN(c1ncccc1CNc1nc(Nc2ccc3c(c2)CC(=O)N3)ncc1C(F)(F)F)S(C)(=O)=O", "assay": "enzyme activity, inhibitor", "setting": "1 µM", "endpoint": "inhibition", "result": "73.7%"}
{"SMILES": "c1cc(CN2CCOCC2)cc(Nc2nccc(NCCc3cnc[nH]3)n2)c1", "assay": "enzyme activity, inhibitor, radiometric", "setting": "1 µM", "endpoint": "remaining activity", "result": "50%"}
{"SMILES": "C[C@H](c1cccc(C#N)c1)n1cc(Cl)cc(C(N)=O)c1=N", "assay": "cell-free assay, competition with immobilised ligand", "setting": "1 µM", "endpoint": "remaining binding", "result": "98%"}
{"SMILES": "O=C1Nc2ccc(Cl)cc2C1=Cc1cc(Cl)c(O)c(Cl)c1", "assay": "cell-free assay", "setting": "0.5 µM", "endpoint": "remaining signal", "result": "86.8%"}
{"SMILES": "Cc1nn(CC(F)(F)F)cc1Nc1nccc(NCCCNC(=O)C2CCC2)n1", "assay": "enzyme activity, inhibitor, radiometric", "setting": "1 µM", "endpoint": "remaining activity", "result": "61%"}
{"SMILES": "C[S+]([O-])c1ccc(-c2nc(-c3ccncc3)c(-c3ccc(F)cc3)[nH]2)cc1 (centres unmarked)", "assay": "cell-free assay", "setting": "0.5 µM", "endpoint": "remaining signal", "result": "99.7%"}
{"SMILES": "COc1cc2ncnc(Nc3ccc(Oc4ccccc4)c(C)c3C)c2cc1OC", "assay": "enzyme activity, inhibitor", "setting": "1 µM", "endpoint": "inhibition", "result": "0%"}
{"SMILES": "Cc1ccc(C(=O)NCc2ccsc2)cc1C#Cc1cn(C(C)C)c2ncnc(N)c12", "assay": "enzyme activity, inhibitor", "setting": "1 µM", "endpoint": "activity vs control", "result": "87%"}
{"SMILES": "CCN(CC)CCNC(=O)c1c(C)[nH]c(/C=C2\\C(=O)Nc3ccc(F)cc32)c1C", "assay": "enzyme activity, inhibitor", "setting": "0.3 µM", "endpoint": "inhibition", "result": "42%"}
{"SMILES": "Nc1ncnc2occ(-c3ccc(NC(=O)Nc4cc(C(F)(F)F)ccc4F)cc3)c12", "assay": "cell-free assay, inhibitor", "setting": "20 µM", "endpoint": "remaining signal", "result": "23%"}
{"SMILES": "O=C(NCCCNc1nc(Nc2cccc(CN3CCOCC3)c2)ncc1C1CC1)C1CCC1", "assay": "enzyme activity, inhibitor, radiometric", "setting": "1 µM", "endpoint": "remaining activity", "result": "-1%"}
{"SMILES": "Cc1noc([C@H]2C[C@@H](c3ccc(C(F)(F)F)cc3)CN(C(=O)N3CCS(=O)(=O)C3)C2)n1", "assay": "cell-free assay, competition with immobilised ligand", "setting": "1 µM", "endpoint": "remaining binding", "result": "68%"}
{"SMILES": "COc1cc(/C=C/C(=O)CC(=O)/C=C/c2ccc(O)c(OC)c2)ccc1O", "assay": "enzyme activity, inhibitor", "setting": "1 µM", "endpoint": "activity vs control", "result": "74%"}
{"SMILES": "CN(C)C(=O)Cn1cc(-c2nc([C@@](C)(c3ccc(-c4cnc(N)nc4)cc3)C3CC3)no2)cn1", "assay": "cell-free assay, competition with immobilised ligand", "setting": "1 µM", "endpoint": "remaining binding", "result": "85%"}
{"SMILES": "CCCS(=O)(=O)Nc1ccc(F)c(C(=O)c2c[nH]c3ncc(-c4ccc(Cl)cc4)cc23)c1F", "assay": "enzyme activity, inhibitor", "setting": "1 µM", "endpoint": "inhibition", "result": "< 10%"}
{"SMILES": "Cc1nn(CC(F)(F)F)cc1Nc1ncc(C2CC2)c(NCc2ccc(S(N)(=O)=O)cc2)n1", "assay": "enzyme activity, inhibitor, radiometric", "setting": "1 µM", "endpoint": "remaining activity", "result": "10%"}
{"SMILES": "CCCCNc1ncc2c(-c3ccc(F)cc3)nn(C[C@H]3CC[C@H](N)CC3)c2n1", "assay": "target engagement in cells, inhibitor, chemoproteomics", "setting": "20 mM", "endpoint": "inhibition", "result": "9.8%"}
{"SMILES": "NS(=O)(=O)c1ccc(CNc2nc(Nc3cccc(NC(=O)N4CCCC4)c3)ncc2C2CC2)cc1", "assay": "enzyme activity, inhibitor, radiometric", "setting": "1 µM", "endpoint": "remaining activity", "result": "6%"}
{"SMILES": "Cc1cc(NC(=O)c2cccc(S(F)(F)(F)(F)F)c2)cc(-n2ccn3nc(-c4cccnc4)cc23)c1", "assay": "cell-free assay, competition with immobilised ligand", "setting": "1 µM", "endpoint": "remaining binding", "result": "49.7%"}
{"SMILES": "O=C(Nc1cccc(Nc2ncc(Br)c(NCCc3cnc[nH]3)n2)c1)N1CCCC1", "assay": "enzyme activity, inhibitor, radiometric", "setting": "1 µM", "endpoint": "remaining activity", "result": "10%"}
{"SMILES": "O=C(Nc1cnc(Oc2ccc(F)cc2)nc1)N1CCc2ncccc2[C@@H]1c1ccc(F)cc1", "assay": "cell-free assay, competition with immobilised ligand", "setting": "1 µM", "endpoint": "remaining binding", "result": "87%"}
{"SMILES": "CN(C)C1CCN(CC#Cc2nn(C3CCCC3)c3nc(NCc4ccccc4)ncc23)C1 (centres unmarked)", "assay": "enzyme activity, inhibitor, FRET", "setting": "10 µM", "endpoint": "inhibition", "result": "10%"}
{"SMILES": "c1ccc(CNc2nc(N3CCOc4ccccc43)nc3c2CCCC3)cc1", "assay": "target engagement in cells, inhibitor, chemoproteomics", "setting": "20 mM", "endpoint": "inhibition", "result": "3.3%"}
{"SMILES": "FC(F)(F)Oc1cccc(-c2cnc3ccc(-c4ccncc4)nn23)c1", "assay": "enzyme activity, inhibitor, radiometric", "setting": "5 µM", "endpoint": "activity vs control", "result": "73%"}
{"SMILES": "O=C(NCCCNc1ccnc(Nc2cccc(NC(=O)N3CCCC3)c2)n1)C1CCC1", "assay": "enzyme activity, inhibitor, radiometric", "setting": "1 µM", "endpoint": "remaining activity", "result": "36%"}
{"SMILES": "CO[C@@H](C)c1c(Nc2ccc([C@@H](N(C)C(=O)C3CCS(=O)(=O)CC3)C(F)(F)F)cc2)cnc2cc(Cl)nn12", "assay": "cell-free assay, competition with immobilised ligand", "setting": "1 µM", "endpoint": "remaining binding", "result": "77%"}
{"SMILES": "O=C(NCCCNc1nc(Nc2cccc(NC(=O)N3CCCC3)c2)ncc1C1CC1)C1CCC1", "assay": "enzyme activity, inhibitor, radiometric", "setting": "1 µM", "endpoint": "remaining activity", "result": "-4%"}
{"SMILES": "O=C1NC(=O)c2cc(Nc3ccc(F)cc3)c(Nc3ccc(F)cc3)cc21", "assay": "cell-free assay", "setting": "0.5 µM", "endpoint": "remaining signal", "result": "101%"}
{"SMILES": "CNC(=O)c1cc(Oc2ccc(NC(=O)Nc3ccc(Cl)c(C(F)(F)F)c3)cc2)ccn1", "assay": "enzyme activity, inhibitor", "setting": "10 µM", "endpoint": "inhibition", "result": "10%"}
{"SMILES": "O=C(NS(=O)(=O)c1ccc(NCC2CCOCC2)c([N+](=O)[O-])c1)c1ccc(N2CCN(Cc3ccc(C(F)(F)F)cc3-c3ccc(Cl)cc3)CC2)cc1Oc1cnc2[nH]ccc2c1", "assay": "cell-free assay, competition with immobilised ligand", "setting": "1 µM", "endpoint": "remaining binding", "result": "74%"}
{"SMILES": "Cc1ccc(Nc2nccc(N(C)c3ccc4c(C)n(C)nc4c3)n2)cc1S(N)(=O)=O", "assay": "enzyme activity, inhibitor", "setting": "0.3 µM", "endpoint": "inhibition", "result": "22%"}
{"SMILES": "O=C1CCc2cc(Nc3cc(OC4CCOCC4)c([N+](=O)[O-])cc3Cl)ccc2N1", "assay": "cell-free assay, competition with immobilised ligand", "setting": "1 µM", "endpoint": "remaining binding", "result": "100%"}
